The source made the active and inactive calls. No cut-off for these calls is given here.
What was measured:
[1] = molecular target: T1, Histone-lysine N-methyltransferase, H3 lysine-79 specific (Homo sapiens, UniProt Q8TEK3); experiment: Binding affinity to recombinant human N-terminal GST-tagged DOT1L (1 to 420 residues) expressed in Escherichia coli BL21 (DE3) assessed as increase in melting temperature at 100 uM incubated for 1 min by 1,8-ANS probe based thermal shift assay
Target sequence in this assay (Q8TEK3 whole entry, looked up, the tested form may be a part): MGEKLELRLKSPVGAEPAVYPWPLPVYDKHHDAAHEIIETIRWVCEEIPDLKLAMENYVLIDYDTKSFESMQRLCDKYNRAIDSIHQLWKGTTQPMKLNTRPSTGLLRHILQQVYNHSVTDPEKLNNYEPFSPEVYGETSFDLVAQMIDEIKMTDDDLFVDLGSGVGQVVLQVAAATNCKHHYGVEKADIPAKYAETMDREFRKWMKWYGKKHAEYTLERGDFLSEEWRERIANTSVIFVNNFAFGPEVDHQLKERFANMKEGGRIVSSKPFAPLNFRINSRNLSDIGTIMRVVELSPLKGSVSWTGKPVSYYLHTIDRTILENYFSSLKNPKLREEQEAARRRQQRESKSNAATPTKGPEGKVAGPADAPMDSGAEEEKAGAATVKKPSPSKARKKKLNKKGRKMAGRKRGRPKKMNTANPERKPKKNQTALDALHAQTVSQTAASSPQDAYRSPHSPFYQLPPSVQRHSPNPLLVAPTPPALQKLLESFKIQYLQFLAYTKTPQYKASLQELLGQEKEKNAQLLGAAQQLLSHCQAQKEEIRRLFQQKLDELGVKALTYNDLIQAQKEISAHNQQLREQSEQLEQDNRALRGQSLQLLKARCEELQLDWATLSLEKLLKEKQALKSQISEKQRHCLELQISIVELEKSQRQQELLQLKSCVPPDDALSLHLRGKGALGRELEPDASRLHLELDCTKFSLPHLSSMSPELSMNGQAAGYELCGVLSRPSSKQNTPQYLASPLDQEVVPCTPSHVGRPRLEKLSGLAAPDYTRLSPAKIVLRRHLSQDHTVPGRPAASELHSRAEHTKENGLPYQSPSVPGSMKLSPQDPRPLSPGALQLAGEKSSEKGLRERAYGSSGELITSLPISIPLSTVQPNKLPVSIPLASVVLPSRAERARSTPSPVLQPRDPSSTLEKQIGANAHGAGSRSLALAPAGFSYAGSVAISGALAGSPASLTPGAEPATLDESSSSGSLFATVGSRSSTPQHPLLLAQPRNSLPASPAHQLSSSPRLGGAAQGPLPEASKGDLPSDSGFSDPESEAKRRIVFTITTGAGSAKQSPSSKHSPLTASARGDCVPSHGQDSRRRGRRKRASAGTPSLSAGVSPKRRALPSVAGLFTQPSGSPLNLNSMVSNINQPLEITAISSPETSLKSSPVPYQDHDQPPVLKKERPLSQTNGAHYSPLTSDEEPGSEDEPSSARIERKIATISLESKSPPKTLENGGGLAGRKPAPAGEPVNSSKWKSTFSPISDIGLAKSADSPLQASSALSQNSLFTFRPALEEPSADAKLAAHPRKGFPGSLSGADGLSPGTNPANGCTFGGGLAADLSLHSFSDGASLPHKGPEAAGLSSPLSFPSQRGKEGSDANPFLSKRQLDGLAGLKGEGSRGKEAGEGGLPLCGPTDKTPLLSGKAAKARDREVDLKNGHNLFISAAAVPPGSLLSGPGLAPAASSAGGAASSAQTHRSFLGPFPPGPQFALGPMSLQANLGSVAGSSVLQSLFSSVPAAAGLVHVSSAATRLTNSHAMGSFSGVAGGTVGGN

[2] = molecular target: T1, Histone-lysine N-methyltransferase, H3 lysine-79 specific; experiment: Inhibition of recombinant human N-terminal GST-tagged DOT1L (1 to 420 residues) expressed in Escherichia coli BL21 (DE3) using nucleosome as substrate incubated for 1 hr in presence of [3H]-SAM by liquid scintillation counting method
Method in brief: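 GST-tagged DOT1L catalytic domain (1-420), expressed in E. coli BL21(DE3) and Ni-affinity purified, used at 125 nM. Compound added before SAM start; 1 hr at room temperature. Product captured on P81 filters, NaHCO3-washed, and counted by scintillation.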
Target sequence in this assay (Q8TEK3 whole entry, the tested form may be a part): as the sequence (Q8TEK3 whole entry, looked up, the tested form may be a part) above

[3] = molecular target: T1, Histone-lysine N-methyltransferase, H3 lysine-79 specific; experiment: Inhibition of recombinant human N-terminal GST-tagged DOT1L (1 to 420 residues) expressed in Escherichia coli BL21 (DE3) using histone as substrate incubated for 1 hr by MTase-glo based luminescence assay
Target sequence in this assay (Q8TEK3 whole entry, the tested form may be a part): as the sequence (Q8TEK3 whole entry, looked up, the tested form may be a part) above

[4] = molecular target: DNA (cytosine-5)-methyltransferase 1 (Homo sapiens, UniProt P26358); experiment: Inhibition of recombinant human DNMT1 using poly(dl-dC) as substrate by hotspot assay; conditions: read-out: IC50
[5] = molecular target: Protein arginine N-methyltransferase 3 (Homo sapiens, UniProt O60678); experiment: Inhibition of recombinant human PRMT3 using histone H4 as substrate by hotspot assay
[6] = molecular target: Protein arginine N-methyltransferase 5 (Homo sapiens, UniProt O14744); experiment: Inhibition of recombinant human PRMT5 using histone H2A as substrate by hotspot assay
[7] = molecular target: Histone-lysine N-methyltransferase EZH2 (Homo sapiens, UniProt Q15910); experiment: Inhibition of recombinant human EZH2 using core histone as substrate by hotspot assay
[8] = molecular target: T2, Histone-lysine N-methyltransferase SETD7 (Homo sapiens, UniProt Q8WTS6); experiment: Inhibition of recombinant human SET7/9 using core histone as substrate by hotspot assay
T2 sequence (Q8WTS6 whole entry): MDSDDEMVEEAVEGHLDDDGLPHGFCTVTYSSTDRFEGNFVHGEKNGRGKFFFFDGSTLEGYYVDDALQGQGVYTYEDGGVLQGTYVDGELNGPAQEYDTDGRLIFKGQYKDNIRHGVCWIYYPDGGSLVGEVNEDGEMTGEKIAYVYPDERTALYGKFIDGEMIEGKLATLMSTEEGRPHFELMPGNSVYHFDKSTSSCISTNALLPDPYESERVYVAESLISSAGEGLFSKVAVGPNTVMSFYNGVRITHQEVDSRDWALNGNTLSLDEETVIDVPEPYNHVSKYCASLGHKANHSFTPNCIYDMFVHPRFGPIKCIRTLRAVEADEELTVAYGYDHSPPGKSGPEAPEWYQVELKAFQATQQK

[9] = molecular target: T3, Histone-lysine N-methyltransferase EHMT2 (Homo sapiens, UniProt Q96KQ7); experiment: Inhibition of recombinant human G9a using histone H3 (1 to 21) as substrate by hotspot assay
T3 sequence (Q96KQ7 whole entry): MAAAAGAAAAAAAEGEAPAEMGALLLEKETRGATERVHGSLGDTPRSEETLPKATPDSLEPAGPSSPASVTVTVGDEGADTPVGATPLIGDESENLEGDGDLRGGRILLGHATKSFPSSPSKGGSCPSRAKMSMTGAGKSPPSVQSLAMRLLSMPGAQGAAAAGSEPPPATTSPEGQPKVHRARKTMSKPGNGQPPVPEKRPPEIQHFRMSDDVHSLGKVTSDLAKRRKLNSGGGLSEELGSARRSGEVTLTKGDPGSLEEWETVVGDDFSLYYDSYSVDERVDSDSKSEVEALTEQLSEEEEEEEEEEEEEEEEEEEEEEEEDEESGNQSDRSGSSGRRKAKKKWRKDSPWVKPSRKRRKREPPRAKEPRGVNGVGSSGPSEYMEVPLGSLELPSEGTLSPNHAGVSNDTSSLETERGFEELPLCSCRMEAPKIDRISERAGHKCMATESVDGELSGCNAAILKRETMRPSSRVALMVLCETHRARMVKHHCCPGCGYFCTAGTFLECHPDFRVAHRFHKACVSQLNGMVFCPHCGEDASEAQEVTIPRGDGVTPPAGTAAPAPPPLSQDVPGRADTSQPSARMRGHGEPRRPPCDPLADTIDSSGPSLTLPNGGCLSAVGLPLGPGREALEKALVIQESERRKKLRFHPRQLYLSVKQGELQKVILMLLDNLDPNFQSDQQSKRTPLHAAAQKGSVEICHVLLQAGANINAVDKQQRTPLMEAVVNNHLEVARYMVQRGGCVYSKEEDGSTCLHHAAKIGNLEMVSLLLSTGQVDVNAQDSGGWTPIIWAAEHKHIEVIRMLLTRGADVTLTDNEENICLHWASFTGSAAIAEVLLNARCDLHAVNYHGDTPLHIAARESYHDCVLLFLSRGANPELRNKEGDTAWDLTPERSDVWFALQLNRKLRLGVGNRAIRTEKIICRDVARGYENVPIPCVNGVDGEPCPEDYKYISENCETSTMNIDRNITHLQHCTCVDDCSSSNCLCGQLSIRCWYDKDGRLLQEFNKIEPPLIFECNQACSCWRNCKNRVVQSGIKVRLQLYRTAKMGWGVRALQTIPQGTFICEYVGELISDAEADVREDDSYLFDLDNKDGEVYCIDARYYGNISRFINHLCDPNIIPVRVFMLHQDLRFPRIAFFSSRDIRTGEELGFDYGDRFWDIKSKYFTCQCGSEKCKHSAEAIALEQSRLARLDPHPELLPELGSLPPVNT

[10] = molecular target: T1, Histone-lysine N-methyltransferase, H3 lysine-79 specific; experiment: Binding affinity to recombinant human N-terminal GST-tagged DOT1L (1 to 420 residues) expressed in Escherichia coli BL21 (DE3) assessed as increase in melting temperature at 100 uM incubated for 1 min by 1,8-ANS probe based thermal shift assay
Target sequence in this assay (Q8TEK3 whole entry, looked up, the tested form may be a part): as the sequence (Q8TEK3 whole entry, looked up, the tested form may be a part) above

Histone-lysine N-methyltransferase EZH2, sequence (Q15910 whole entry): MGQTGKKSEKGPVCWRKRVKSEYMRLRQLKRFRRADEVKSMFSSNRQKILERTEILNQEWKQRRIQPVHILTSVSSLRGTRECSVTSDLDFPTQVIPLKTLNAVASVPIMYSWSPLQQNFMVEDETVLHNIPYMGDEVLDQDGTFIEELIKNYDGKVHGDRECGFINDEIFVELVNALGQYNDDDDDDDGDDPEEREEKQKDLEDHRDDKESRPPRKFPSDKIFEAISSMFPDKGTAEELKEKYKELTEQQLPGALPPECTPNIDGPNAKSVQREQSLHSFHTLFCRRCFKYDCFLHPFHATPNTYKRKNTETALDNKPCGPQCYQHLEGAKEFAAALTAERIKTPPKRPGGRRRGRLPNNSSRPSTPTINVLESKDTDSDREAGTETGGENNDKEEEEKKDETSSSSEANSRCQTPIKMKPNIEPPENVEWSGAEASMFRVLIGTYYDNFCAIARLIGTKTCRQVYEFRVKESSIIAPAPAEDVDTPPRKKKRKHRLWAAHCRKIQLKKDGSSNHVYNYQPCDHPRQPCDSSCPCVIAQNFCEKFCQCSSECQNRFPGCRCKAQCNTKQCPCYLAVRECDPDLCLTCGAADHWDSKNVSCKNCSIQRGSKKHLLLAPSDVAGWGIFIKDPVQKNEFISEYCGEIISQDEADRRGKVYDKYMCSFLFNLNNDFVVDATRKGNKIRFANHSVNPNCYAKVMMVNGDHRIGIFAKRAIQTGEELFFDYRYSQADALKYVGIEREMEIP
Protein arginine N-methyltransferase 3, sequence (O60678 whole entry): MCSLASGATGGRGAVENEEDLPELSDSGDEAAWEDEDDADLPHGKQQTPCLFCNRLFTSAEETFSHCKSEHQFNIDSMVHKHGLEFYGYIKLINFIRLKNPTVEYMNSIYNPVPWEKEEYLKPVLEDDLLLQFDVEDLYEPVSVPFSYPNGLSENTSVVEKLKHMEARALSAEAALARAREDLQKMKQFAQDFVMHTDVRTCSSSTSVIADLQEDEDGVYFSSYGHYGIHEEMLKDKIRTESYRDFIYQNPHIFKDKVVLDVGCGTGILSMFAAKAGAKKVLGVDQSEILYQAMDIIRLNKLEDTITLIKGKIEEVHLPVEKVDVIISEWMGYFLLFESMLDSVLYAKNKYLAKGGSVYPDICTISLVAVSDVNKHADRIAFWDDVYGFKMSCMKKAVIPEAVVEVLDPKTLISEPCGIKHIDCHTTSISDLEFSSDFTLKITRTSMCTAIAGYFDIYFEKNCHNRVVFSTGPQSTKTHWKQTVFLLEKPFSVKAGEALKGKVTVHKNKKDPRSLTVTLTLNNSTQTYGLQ
DNA (cytosine-5)-methyltransferase 1, sequence (P26358 whole entry): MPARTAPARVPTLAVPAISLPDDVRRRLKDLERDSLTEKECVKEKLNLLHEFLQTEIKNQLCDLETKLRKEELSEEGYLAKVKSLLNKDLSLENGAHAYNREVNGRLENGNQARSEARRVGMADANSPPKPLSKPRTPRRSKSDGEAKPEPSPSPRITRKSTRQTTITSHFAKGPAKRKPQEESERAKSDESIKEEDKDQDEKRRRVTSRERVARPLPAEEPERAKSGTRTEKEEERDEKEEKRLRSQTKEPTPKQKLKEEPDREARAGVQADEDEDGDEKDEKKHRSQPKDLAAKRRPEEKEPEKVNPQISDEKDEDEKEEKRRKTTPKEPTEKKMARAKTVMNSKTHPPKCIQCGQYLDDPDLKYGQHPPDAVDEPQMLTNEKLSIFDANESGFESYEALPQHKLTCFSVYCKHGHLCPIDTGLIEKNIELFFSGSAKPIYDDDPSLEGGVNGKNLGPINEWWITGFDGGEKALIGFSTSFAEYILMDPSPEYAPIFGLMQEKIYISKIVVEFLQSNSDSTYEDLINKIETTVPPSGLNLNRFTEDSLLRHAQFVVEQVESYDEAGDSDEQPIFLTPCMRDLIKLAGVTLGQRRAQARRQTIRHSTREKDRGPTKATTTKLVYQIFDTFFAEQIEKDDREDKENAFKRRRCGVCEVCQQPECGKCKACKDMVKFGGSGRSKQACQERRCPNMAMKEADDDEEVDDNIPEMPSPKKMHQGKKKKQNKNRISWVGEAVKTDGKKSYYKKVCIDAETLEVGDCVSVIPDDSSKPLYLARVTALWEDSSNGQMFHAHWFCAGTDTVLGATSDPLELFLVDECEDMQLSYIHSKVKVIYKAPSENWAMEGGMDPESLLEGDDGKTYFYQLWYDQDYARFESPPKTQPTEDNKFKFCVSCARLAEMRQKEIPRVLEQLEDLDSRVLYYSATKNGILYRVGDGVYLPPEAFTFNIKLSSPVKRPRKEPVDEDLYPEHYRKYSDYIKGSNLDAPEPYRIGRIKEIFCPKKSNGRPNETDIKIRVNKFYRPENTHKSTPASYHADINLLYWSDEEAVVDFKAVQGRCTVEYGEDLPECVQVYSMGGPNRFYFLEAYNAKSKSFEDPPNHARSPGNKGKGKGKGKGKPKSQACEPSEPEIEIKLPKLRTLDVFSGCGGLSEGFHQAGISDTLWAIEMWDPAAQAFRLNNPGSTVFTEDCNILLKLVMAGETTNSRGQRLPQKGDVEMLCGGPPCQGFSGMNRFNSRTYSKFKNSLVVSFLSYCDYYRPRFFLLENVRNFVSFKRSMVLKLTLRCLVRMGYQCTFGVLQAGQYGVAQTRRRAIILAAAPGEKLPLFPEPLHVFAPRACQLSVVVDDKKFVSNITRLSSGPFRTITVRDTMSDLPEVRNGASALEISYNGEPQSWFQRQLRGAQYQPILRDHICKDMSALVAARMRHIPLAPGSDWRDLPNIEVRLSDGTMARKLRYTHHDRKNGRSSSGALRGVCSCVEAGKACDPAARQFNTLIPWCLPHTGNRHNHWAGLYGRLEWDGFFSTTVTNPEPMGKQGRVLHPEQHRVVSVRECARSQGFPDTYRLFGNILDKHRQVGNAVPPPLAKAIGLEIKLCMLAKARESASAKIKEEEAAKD

Row | SMILES | IC50 [2] [µM] | Activity [10] | IC50 [3] [µM] | other results
1 | Cc1ccc(NC(=O)c2ncn(CC(=O)NCc3ccc4c(c3)OCO4)n2)cc1C | 82.9 |  | 40.8 | Activity [1]: Active
2 | Cc1ccc(NC(=O)c2ncn(CC(=O)NCCn3ccc4c(N)ncnc43)n2)cc1C |  |  | 10.9 | IC50 [4]: > 250 µM; IC50 [5]: Not Active; IC50 [6]: Not Active; IC50 [7]: Not Active; IC50 [8]: Not Active; IC50 [9]: Not Active
3 | Nc1ncnc2c1ccn2CCNC(=O)Cn1cnc(C(=O)NC2CCCCC2)n1 |  |  | > 100 | 
4 | Cc1ccc(NC(=O)c2ncn(CC(=O)NCCn3cnc4[nH]ccc4c3=O)n2)cc1C |  |  | 138 | 
5 | Cc1ccc(NC(=O)c2ncn(CC(=O)NCc3ccc4[nH]ncc4c3)n2)cc1C |  |  | 36.9 | 
6 | Nc1ncnc2c1ncn2[C@@H]1O[C@H](CNC(=O)[C@@H](N)Cc2ccc(C(=O)c3ccccc3)cc2)[C@@H](O)[C@H]1O | 57 | Active |  | 
7 | O=C(Cn1cnc(C(=O)NC2CCCCC2)n1)NCc1ccc2c(c1)OCO2 |  |  | > 100 | 

The next lines start with results.

Row | IC50 [2] [µM] | Activity [10] | SMILES | IC50 [3] [µM] | other results
8 | 130 |  | Cc1ccc(NC(=O)c2ncn(CC(=O)NCc3nc4ccccc4[nH]3)n2)cc1C |  | Activity [1]: Active
9 | 168 | Active | Nc1ncnc2c1ncn2[C@@H]1O[C@H](CNC(=O)[C@@H](N)Cc2ccc(C(F)(F)F)cc2)[C@@H](O)[C@H]1O |  | 
10 | 120 | Active | Nc1ncnc2c1ncn2[C@@H]1O[C@H](CNCc2ccc(OCc3ccccc3)cc2)[C@@H](O)[C@H]1O |  | 
11 | 677 |  | O=C(Nc1ccn(CCCNCc2ccc3c(c2)OCO3)c(=O)n1)OCc1ccccc1 |  | Activity [1]: Active
12 | 32.4 | Active | Nc1ncnc2c1ncn2[C@@H]1O[C@H](CNCc2ccc(-c3cc(C(F)(F)F)ccc3Cl)o2)[C@@H](O)[C@H]1O |  | 
